Data as given in PubChem BioAssay AID623899 (Broad Institute, 2012).
Where “and” joins values, the source holds several entries; their conditions need not be identical. Equal entries are not always repeated. Calls of active or inactive are those of the source.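 How the source made its calls: active means falling signal with AC50 at or below twice the highest valid dose tested for that sample; inconclusive means flat curve at 30 to 70% inhibition, or unreliable fit; inactive means the rest.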

Assays:
[1] = single-agent C. albicans CaCi-2 growth inhibition, dose response, CaCi-2 strain, dry powder, plate reader, set 2 (AID 623899); conditions: C. albicans CaCi-2 growth, Alamar Blue fluorescence, 48 h; at 26 µM (top of the series)
In short: (§1)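 Dosing: pinned compound, dose-response series. Test system: fluconazole-resistant C. albicans strain CaCi-2. Quantity: inoculum OD600 0.00015. Times: 48 h compound exposure at 37 °C, dye 2 h. Measured by: Alamar Blue fluorescence.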

[2] = system: C. albicans CaCi-2 growth, Alamar Blue fluorescence, 48 h; assay: as above
In short: as §1

| SMILES | activity change, negative = inhibition [1] | AC50 [2] |
| --- | --- | --- |
| Cc1ccc(N2C(=O)C3(CCCCC3)NC2=S)cc1 | 9.21% (inactive) | – |
| Cc1ccc(N2C(=O)C(=O)NC2=S)cc1 | 9.23% (inactive) | – |
| CCOC(=O)N1C(=O)C2(CCCCC2)N(c2ccccc2)C1=S | – | 148 nM |
| CCOC(=O)N1C(=O)C2(CCOCC2)N(c2ccc(C)cc2)C1=S | – | 20600 nM |
| CCOC(=O)N1C(=S)NC(=O)C12CCCCC2 | 6.84% (inactive) | – |
| CCOC(=O)N1C(=O)C2(CCCCC2)N(c2ccc(CC)cc2)C1=S | – | 1900 nM |
| CCOC(=O)N1C(=O)C2(CCCCC2)N(c2cccc(C)c2)C1=S | – | 189 nM |
| CCCc1ccc(N2C(=S)N(C(=O)OCC)C(=O)C23CCCCC3)cc1 | – | 6910 nM |
| CCOC(=O)N1C(=O)C2(CCC2)N(c2ccc(C)cc2)C1=S | 18% (inactive) | – |
| Cc1ccc(N2C(=S)N(C(=O)OCc3ccccc3)C(=O)C23CCCCC3)cc1 | 1.35% (inactive) | – |
| Cc1ccc(N2CC(=O)NC2=O)cc1 | -7.46% (inactive) | – |
| CCOC(=O)N1C(=O)C2(CCCCC2)N(c2ccccc2C)C1=S | – | 1200 nM |
| CC(C)N1C(=S)NC(=O)C12CCCCC2 | -4.41% (inactive) | – |
| CCOC(=O)N1C(=O)C2(CCCCC2)N(c2ccc(C)cc2)C1=S | – | 359 nM and 303 nM |
| O=C1NC(=S)N(Cc2ccccc2)C12CCCCC2 | 0.564% (inactive) | – |
| O=C1NC(=S)NC12CCCCC2 | 4.86% (inactive) | – |
| CCOC(=O)N1C(=O)C2(CCCCC2)N(c2ccc(Cl)cc2)C1=S | – | < 100 nM |
| CCCCN1C(=O)C2(CCCCC2)N(c2ccc(C)cc2)C1=S | – | > 52000 nM (inactive) |
| CCOC(=O)N1C(=O)C2(CCCCC2)N(Cc2ccccc2)C1=S | – | 3760 nM |
| CCOC(=O)N1C(=O)C2(CCCCC2)NC1=S | 0.477% (inactive) | – |
| CCOC(=O)N1C(=S)N(c2ccc(C)cc2)C(=O)C12CCCCC2 | 6.88% (inactive) | – |
| CC1/C=C/C=C\C=C\C=C\C=C\C=C\C=C\C(O[C@H]2OC(C)C(O)C(N)C2O)CC2OC(O)(CC(O)CC(O)C(O)CCC(O)CC(O)CC(=O)OC(C)C(C)C1O)CC(O)C2C(=O)O (stereo partly specified) | – | < 10 nM |
| Cc1ccc(N2C(=S)NC(=O)C23CCCC3)cc1 | 7.79% (inactive) | – |
| O=C1NC(=S)N(c2ccccc2)C12CCCCC2 | – | > 52000 nM (inactive) |
| Cc1ccc(N2C(=S)NC(=O)C23CCC3)cc1 | -14.6% (inactive) | – |
| COC(=O)N1C(=O)C2(CCCCC2)N(c2ccc(C)cc2)C1=S | – | 1890 nM |

| SMILES | activity change, negative = inhibition [1] | AC50 [2] |
| --- | --- | --- |
| Cc1ccc(N2C(=S)NC(=O)C23CCCCC3)cc1 | – | > 52000 nM (inactive) |
| Cc1ccc(N2C(=S)N(S(C)(=O)=O)C(=O)C23CCCCC3)cc1 | 8.47% (inactive) | – |
| CCOC(=O)N1C(=O)C2(CCCC2)N(c2ccc(C)cc2)C1=S | – | 9790 nM |
| CCCCN1C(=O)N(c2ccc(C)cc2)C2(CCCCC2)C1=S | – | > 52000 nM (inactive) |
| Cc1ccc(N2C(=S)N(C(=O)Oc3ccccc3)C(=O)C23CCCCC3)cc1 | 9.01% (inactive) | – |
| CCOC(=O)N1C(=O)C2(CCCCC2)N(c2ccc(C(F)(F)F)cc2)C1=S | – | 841 nM |
| CCOC(=O)N1C(=O)N(c2ccc(C)cc2)C2(CCCCC2)C1=O | -28.5% (inactive) | – |
| CCOC(=O)N1C(=O)C2(CCCCC2)N(c2ccc(C(C)C)cc2)C1=S | -19.6% (inactive) | – |
| CCOC(=O)N1C(=S)N(c2ccc(C)cc2)C2(CCCCC2)C1=NCc1ccccc1 | 3.84% (inactive) | – |
| Cc1ccc(N2C(=O)NC(=O)C23CCCCC3)cc1 | 14.7% (inactive) | – |
| CCCOC(=O)N1C(=O)C2(CCCCC2)N(c2ccc(C)cc2)C1=S | – | 5900 nM |
| CCOC(=O)N1C(=O)C2(CCCCC2)N(c2ccc(OC)cc2)C1=S | – | 1780 nM |
| Cc1ccc(N2C(=S)N(C(=O)OC(C)C)C(=O)C23CCCCC3)cc1 | – | 8740 nM |
| CCOC(=O)N1C(=O)C2(CCCCC2)N(c2ccc(F)cc2)C1=S | – | < 100 nM |
| CCOC(=O)N1C(=O)C2(CCCCC2)N(c2ccc(C#N)cc2)C1=S | – | < 100 nM |
| CCCCN1C(=O)N(c2ccc(C)cc2)C2(CCCCC2)C1=O | 9.77% (inactive) | – |
| Cc1ccc(N2C(=S)N(C)C(=O)C23CCCCC3)cc1 | -8.14% (inactive) and -15.3% (inactive) | – |
| CCOC(=O)N1C(=O)C2(CCCCC2)N(C(C)C)C1=S | -20% (inactive) | – |
| Cc1ccc(N2C(=S)NC(=O)C23CCOCC3)cc1 | -17.4% (inactive) | – |
| CCOC(=O)N1C(=O)C(C)(C)N(c2ccc(C)cc2)C1=S | 17.8% (inactive) | – |
| CCCC(=O)N1C(=O)C2(CCCCC2)N(c2ccc(C)cc2)C1=S | 15.2% (inactive) | – |
| Cc1ccc(N2CC(=O)NC2=S)cc1 | -6.22% (inactive) | – |
| Cc1ccc(N2C(=S)NC(=O)C2(C)C)cc1 | 2.43% (inactive) | – |
| Cc1ccc(N2C(=O)N(C)C(=O)C23CCCCC3)cc1 | 8.26% (inactive) | – |
| O=C1NC(=S)N(c2ccc(F)cc2)C12CCCCC2 | -13.4% (inactive) | – |
